Rows were chosen to be rich in hits. Some 2.4% of all compounds tested hit in one or more screens of this group.
HIV Env fusion = inhibitors of HIV-1 Env-driven cell-cell fusion, primary screen, HeLa-JRFL effector, CEM21 target cells, luciferase; inhibition, % at 12.3 µM; actives 1.1% (n = 360,000); AID 651610, 2012;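 active = mean replicate inhibition score of at least 50 and every replicate individually at or above 50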;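 note: 0% = plate neutral controls and 100% = maraviroc near 300 nM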
dFosB activator = activators of delta FosB homodimer, primary screen, biochemical, fluorescence polarization, TAMRA-CDK5 oligo, single point; Protein FosB (Mus musculus), P13346; purified delta FosB; percent of positive-control signal above neutral wells; activation, % at 25 µM; actives 0.99% (n = 340,000); AID 493131, 2011;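 active = mean activation above about 17%, with every replicate also reaching it, limit read from the data, passing the limit was not always enough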
INS-1E GSIS act = GLuc luminescence reporter in INS-1E cells, primary screen for activators of glucose-dependent secretion of insulin | activation, % at 16.6 µM | INS-1E GLuc reporter insulin secretion, 2-3 h | actives 0.61% (n = 370,000);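 active = lowest replicate activation of at least 40%, so every replicate reaches that level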;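 note: 0% = median of neutral control wells and 100% = median of IBMX positive control wells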
Cneo AK release = Cryptococcus neoformans cell lysis inducers, primary screen, AK release luminescence, single concentration. C. neoformans lysis, adenylate kinase release luminescence, 4 h; normalised: neutral wells 0, clomiphene wells 100. lysis activity, % at 15 µM. actives 0.2% (n = 360,000). AID 651654, 2012;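 active = mean lysis activity across replicates of at least 80%, whatever share of replicates individually reach that level; inactive = mean lysis activity below 80%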
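Material – log-phase Cryptococcus neoformans yeast cells · Input – 5 × 10^6 yeast cells/mL · Medium – fresh YPD growth medium · Doses – single compound concentration per well · Timing – static 4 h at 37 °C with compound, 1 h detection · Detection – adenylate kinase release luminescence · Read-out – signal increase indicating cell lysis · Control set – Clomiphene as positive lysis control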
miR-122 sensor = miR-122 Renilla sensor signal increase in Huh7, primary screen, miR-122 inhibitor project, cell-based, single point, plate reader | activation (reporter increase), % at 12.5 µM | actives 0.3% (n = 340,000) | Huh7 miR-122 Renilla luciferase sensor, 48 h; neutral wells = 0, positive control = 100;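 active = mean replicate activation score at least 90 and every replicate individually at or above 90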;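 note: higher luciferase means less miR-122 activity so hits act as miR-122 inhibitors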
Rtt109 Vps75 = inhibitors of C. albicans Rtt109/Vps75 HAT, primary screen, biochemical, ThioGlo CoA-SH fluorescence, plate reader | purified Rtt109/Vps75, 4 h | inhibition, % at 34.9 µM | actives 0.16% (n = 330,000) | AID 540336, 2011;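 active = inhibition of at least 50% in every replicate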
Target sequence (Q5AAJ8 whole entry, looked up): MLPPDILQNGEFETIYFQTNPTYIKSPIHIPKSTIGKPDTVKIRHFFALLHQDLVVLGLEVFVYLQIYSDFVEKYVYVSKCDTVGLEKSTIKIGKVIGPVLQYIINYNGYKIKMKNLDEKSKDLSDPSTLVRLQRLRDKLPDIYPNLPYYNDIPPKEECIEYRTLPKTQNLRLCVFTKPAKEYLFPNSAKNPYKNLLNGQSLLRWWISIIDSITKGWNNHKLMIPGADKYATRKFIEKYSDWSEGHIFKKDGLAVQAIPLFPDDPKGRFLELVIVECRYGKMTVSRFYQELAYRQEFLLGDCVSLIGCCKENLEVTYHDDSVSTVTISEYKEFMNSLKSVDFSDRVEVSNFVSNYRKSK
Active calls of the source: *; ? = inconclusive; . = not tested or not shown; ! = repeats disagree; [ ] = remark or other dose.

SMILES | HIV Env fusion | dFosB activator | INS-1E GSIS act | Cneo AK release | miR-122 sensor | Rtt109 Vps75
COC(=O)c1cc(S(=O)(=O)NCC2CCN(Cc3cc(C)ccc3C)CC2)c[nH]1 | 0 | -6 | 55* | -8 | -5 | 3
CN(C)C=NC(=O)c1ccc(N2CCN(c3ncc(C(F)(F)F)cc3Cl)CC2)cc1 | . | 4 | 72* | 3 | 0 | 2
O=C(C[C@@H]1CC[C@@H](NC(=O)NC2CCCC2)[C@H](CO)O1)NCc1ccc(F)cc1 | -14[16.7 µM] | . | 12 | 1 | 14[16.7 µM] | .
Cc1nc(Nc2ccc(Cl)c(Cl)c2)sc1C(=O)Nc1ccccc1 | 0 | -15 | -21 | 0 | . | -1
CCC(Sc1nc(-c2ccccc2)c(-c2ccccc2)[nH]1)C(=O)O (stereo not given) | -14 | 4 | 67* | 2 | 0 | 6
COc1ccc(S(=O)(=O)Nc2ccc3c(c2)CC(=O)N([C@@H](C)CO)C[C@H](C)[C@H](CN(C)S(=O)(=O)c2ccc(OC)cc2)O3)cc1 | -16[16.7 µM] | . | -6 | -3 | 11[16.7 µM] | .
COc1ccc(CN2CCNC(=O)C2CC(=O)NCCCn2nnc3ccccc32)cc1C (stereo not given) | 61* | 1 | 19 | -2 | -1 | -4
O=C1N[C@H](Cc2ccccc2)COCc2cnnn2CC[C@@H]1Cc1cccc(F)c1 | . | . | 23 | . | . | .
CCOC(=O)c1[nH]cnc1C(=O)NC(C)C | . | -5 | 41* | 6 | -2 | 3
CCCOc1ccc(N2C(=O)CC(N(CCOC34CC5CC(CC(C5)C3)C4)C(C)=O)C2=O)cc1 (stereo not given) | 57* | -3 | -26 | 6 | 0 | 11
CN(C)S(=O)(=O)c1ccc(C(=O)OCc2nnc(-c3ccccc3)o2)cc1 | 3 | -11 | -3 | 2 | 5 | -17
O=C(Nc1c(C(=O)N2CCN(c3ccccn3)CC2)oc2ccccc12)c1ccc([N+](=O)[O-])cc1 | -7 | -4 | -6 | -1 | 143* | 5
O=C(C[C@H]1CC[C@H]2[C@@H](COC[C@H](O)CN2C(=O)Nc2ccc3c(c2)OCO3)O1)N1CCN(c2ccccc2)CC1 | . | . | -14 | 91* | 3[16.7 µM] | .
FC(F)(F)c1nnc2c(Sc3ccccc3)nc3ccc(Cl)cc3n12 | ? | -2 | . | 4 | 307* | -5
Cc1ccc(S(=O)(=O)N2C[C@@H](O)COC[C@H]3O[C@H](CC(=O)NCc4ccc5c(c4)OCO5)CC[C@@H]32)cc1 | 14[16.7 µM] | . | -3 | 104* | 37[16.7 µM] | .
COc1ccc(OC)c2sc(N(CCN(C)C)C(=O)c3ccc4ccccc4c3)nc12 | -5 | 30* | -12 | 6 | -5 | 0
C[C@H](CO)N1C[C@H](C)[C@@H](CN(C)C(=O)Nc2ccc(F)cc2)Oc2c(NC(=O)NC3CCCCC3)cccc2C1=O | -24[16.7 µM] | . | -8 | -1 | 11[16.7 µM] | .
CC(Oc1ccc2c3c(c(=O)oc2c1)CCCC3)C(=O)NCc1cccnc1 (stereo not given) | -16 | -6 | 48* | -3 | 0 | 8
COC(=O)c1ccc(C(=O)NC2CCCc3c2cnn3-c2ccc(C)c(C)c2)cc1 (stereo not given) | 72* | 3 | -26 | 4 | 4 | 6
CSc1ccccc1NC(=O)Nc1cccc(Cl)c1C | 6 | 6 | -22 | . | . | .
Cc1cc(C(=O)OCC(=O)NCCC(C)C)c2ccccc2n1 | 3 | -2 | . | -2 | -4 | 0
CC(=O)Nc1ccc(NC(=O)CN(c2ccc(C34CC5CC(CC(C5)C3)C4)cc2)S(C)(=O)=O)cc1 | 93* | ? | -5 | -2 | . | -2
CCOc1ccc(/C=N/Nc2cc(N3CCOCC3)ncn2)c(O)c1 | 11 | . | . | -1 | 2 | .
CCC(=O)N1CC2(CN[C@H](CO)c3c2c2ccc(OC)cc2n3C)C1 | . | . | -4 | . | . | .
COc1ccc(S(=O)(=O)Nc2ccc3c(c2)OCO3)cc1OC | -26 | -3 | 43* | 1 | 52 | 8
SMILES | HIV Env fusion | dFosB activator | INS-1E GSIS act | Cneo AK release | miR-122 sensor | Rtt109 Vps75
C=CCn1c(SC(C)C(=O)NCc2ccc3c(c2)OCO3)nc2scc(-c3ccccc3)c2c1=O (stereo not given) | 119* | 11 | -34 | -2 | 7 | -10
Cc1nnc(N2CCCC(C(=O)NCc3ccccc3F)C2)c2nn(-c3ccccc3)c(C)c12 (stereo not given) | 20 | -4 | 8 | -1 | . | 10
Cc1noc(C)c1NC(=O)Nc1cccc2c1O[C@H](CN(C)C(=O)Nc1ccc(F)cc1)[C@@H](C)CN([C@H](C)CO)C2=O | 25[16.7 µM] | . | 7 | . | 12[16.7 µM] | .
CN(C)c1ccc(C=c2c3ccccc3n3c2cc(-c2ccccc2)[n+]3C)cc1 | -36 | 100* | . | . | . | 2
CN(Cc1ccc(F)cc1)C(=O)c1cccc(S(=O)(=O)N2CCN(c3ccccc3)CC2)c1 | 10 | 0 | -17 | . | -2 | 3
CC[C@]1(C(=O)OC)[C@H]2C(=O)N(Cc3ccccc3)C(=O)[C@H]2[C@H]2CN=C(SCc3ccc(C(=O)OC)cc3)N21 | 32 | -5 | -15 | 2 | 3 | -2
CNC[C@@H]1Oc2ccc(NS(C)(=O)=O)cc2CC(=O)N(C)C[C@@H]1C | . | . | 12 | . | . | .
Cc1ccc(S(=O)(=O)N2C[C@@H]3[C@H]4CC[C@H](C4)[C@@H]3[C@@H](C)[C@@H]2c2cn(Cc3ccccc3)c3ncccc23)cc1 | 18 | -1 | 18 | 0 | . | 3
CC[C@@]12C(=O)N(c3ccc(OC)cc3)C(=O)N1[C@H](c1ccc(Cl)cc1)[C@@H]1C(=O)N(C3CCCCC3)C(=O)[C@@H]12 | 87* | 5 | -4 | -3 | -4 | 7
COc1ccccc1CCn1cnc(-c2cccc(F)c2)c1CC(C)C | -11 | . | 141* | . | . | .
COc1cc(C(=O)OCc2cc(=O)c(O)co2)ccc1OC(F)F | -35 | -16 | 52* | . | 0 | -10
Cc1noc(C)c1S(=O)(=O)Nc1ccc2c(c1)C(=O)N([C@@H](C)CO)C[C@H](C)[C@H](CN(C)Cc1ccncc1)O2 | -18[16.7 µM] | . | 15 | -3 | -4[16.7 µM] | .
C[C@@H]1CCCCO[C@H](CN(C)Cc2ccc3c(c2)OCO3)[C@@H](C)CN([C@@H](C)CO)C(=O)c2cc(NC(=O)Nc3ccc(C(F)(F)F)cc3)ccc2O1 | ? | . | . | 4 | -26[16.7 µM] | .
